Measurements taken from ChEMBL document CHEMBL4138318, “Discovery of 5-Cyano-6-phenylpyrimidin Derivatives Containing an Acylurea Moiety as Orally Bioavailable Reversal Agents against P-Glycoprotein-Mediated Mutidrug Resistance” (J Med Chem, 2018).
Activity calls are given as the source filed them. The rule behind the calls is not given here.

Columns and labels:
[1] = biological target: T1, ATP-dependent translocase ABCB1 (Homo sapiens, UniProt P08183); assay: Inhibition of ABCB1 in human SW620/AD300 cells assessed as accumulation of rhodamine 123 preincubated for 4 hrs followed by rhodamine 123 addition measured after 30 mins by flow cytometry; assay type: cell-based; conditions: 0.5 h
T1 sequence (P08183 whole entry): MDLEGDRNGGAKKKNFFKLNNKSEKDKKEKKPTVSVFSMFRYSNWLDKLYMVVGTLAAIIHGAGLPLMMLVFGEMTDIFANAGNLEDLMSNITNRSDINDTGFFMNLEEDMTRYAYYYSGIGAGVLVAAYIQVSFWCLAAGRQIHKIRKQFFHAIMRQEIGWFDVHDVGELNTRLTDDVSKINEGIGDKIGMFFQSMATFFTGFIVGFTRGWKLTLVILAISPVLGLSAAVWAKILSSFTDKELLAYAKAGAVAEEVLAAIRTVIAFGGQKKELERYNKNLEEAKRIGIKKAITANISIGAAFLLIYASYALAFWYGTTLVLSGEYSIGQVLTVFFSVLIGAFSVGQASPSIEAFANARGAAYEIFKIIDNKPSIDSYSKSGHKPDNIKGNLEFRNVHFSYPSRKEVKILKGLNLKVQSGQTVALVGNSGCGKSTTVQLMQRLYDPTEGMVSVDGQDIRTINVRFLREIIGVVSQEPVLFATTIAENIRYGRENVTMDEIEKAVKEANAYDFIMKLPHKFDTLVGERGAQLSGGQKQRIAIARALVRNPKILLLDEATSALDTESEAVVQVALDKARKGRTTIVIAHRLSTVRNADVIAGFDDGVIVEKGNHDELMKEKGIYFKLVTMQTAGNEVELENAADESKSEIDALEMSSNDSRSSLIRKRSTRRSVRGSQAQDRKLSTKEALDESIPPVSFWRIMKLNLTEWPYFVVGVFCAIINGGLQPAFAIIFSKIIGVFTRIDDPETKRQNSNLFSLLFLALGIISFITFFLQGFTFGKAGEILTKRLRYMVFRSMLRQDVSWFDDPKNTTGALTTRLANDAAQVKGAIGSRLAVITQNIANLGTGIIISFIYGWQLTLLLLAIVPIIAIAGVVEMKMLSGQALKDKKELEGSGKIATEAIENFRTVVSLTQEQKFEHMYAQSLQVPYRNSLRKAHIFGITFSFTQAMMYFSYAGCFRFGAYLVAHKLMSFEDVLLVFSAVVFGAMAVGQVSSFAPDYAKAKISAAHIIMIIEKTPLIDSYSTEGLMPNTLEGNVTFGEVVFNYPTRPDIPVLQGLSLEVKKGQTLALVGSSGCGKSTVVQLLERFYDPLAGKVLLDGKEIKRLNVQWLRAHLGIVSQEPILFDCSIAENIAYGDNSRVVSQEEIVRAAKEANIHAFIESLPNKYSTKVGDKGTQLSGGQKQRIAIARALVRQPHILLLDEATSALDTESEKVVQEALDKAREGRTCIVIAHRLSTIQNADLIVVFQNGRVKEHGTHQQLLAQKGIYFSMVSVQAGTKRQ

[2] = biological target: T1, ATP-dependent translocase ABCB1; assay: Inhibition of ABCB1 in human KB-C2 cells assessed as potentiation of vincristine-induced cytotoxicity by measuring fold reduction in vincristine IC50 at 1 uM preincubated for 4 hrs followed by vincristine addition measured after 72 hrs by MTT assay; assay type: cell-based
[3] = biological target: T1, ATP-dependent translocase ABCB1; assay: Stimulation of human ABCB1 ATPase activity expressed in high-five insect cell membrane vesicles by colorimetric analysis
Summary of the method: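 Vanadate-sensitive ABCB1 ATPase activity in High Five insect cell membrane vesicles, measured with a commercial ATPase kit under a modified protocol; compound tested across 0-40 µM; maximal fold stimulation and concentration giving 50% stimulation derived.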

SW-620 = assay: Increase in rhodamine 123 accumulation in human SW620 cells up to 4 uM preincubated for 4 hrs followed by rhodamine 123 addition measured after 30 mins by flow cytometry; assay type: functional, cell-based
Mus musculus = assay: Toxicity in nude BALB/c mouse xenografted with ABCB1 overexpressing human SW620/AD300 cells assessed as change in body weight at 20 mg/kg/day, po cotreated with 5 mg/kg, ip paclitaxel measured after 21 days; assay type: organism-based; conditions: in vivo, 504 h
Summary of the method: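 Female BALB/c nude mice (18-20 g, 5-6 weeks) bearing SW620/AD300 xenografts; grouping once tumours reached 100 mm3: saline vehicle […] ip, paclitaxel 5 mg/kg every 3 days ip, test agent 20 mg/kg/day orally, or the combination. Body weight and tumour volume recorded every 2 days over 21 days; tumours excised and weighed at end.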

[4] = biological target: T1, ATP-dependent translocase ABCB1; assay: Inhibition of ABCB1 in human SW620/AD300 cells assessed as potentiation of paclitaxel-induced cytotoxicity by measuring fold reduction in paclitaxel IC50 at 0.5 uM after 72 hrs by MTT assay; assay type: cell-based
Summary of the method: (§1)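 SW620/AD300 cells (~5×10^3/well) treated with graded paclitaxel with or without modulator (2 µM, or 0.5-2 µM in dose series; 0.1% DMSO solvent control) for 72 h; MTT (5 mg/mL stock) added 4 h, absorbance 490 nm. IC50 as mean ± SD of three independent runs; reversal fold = paclitaxel IC50 without/with modulator.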

[5] = biological target: T1, ATP-dependent translocase ABCB1; assay: Inhibition of ABCB1 in human SW620/AD300 cells assessed as decrease in rhodamine 123 efflux preincubated for 4 hrs followed by 30 mins incubation in Rho-123 containing medium and subsequent incubation in Rho-123 free medium up to 120 mins by flow cytometry; assay type: cell-based
Summary of the method: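 Cells loaded with rhodamine 123 as in the accumulation assay (4 h compound pre-exposure, 1 µg/mL dye 30 min, 37℃), then kept in dye-free medium with or without reversal agent for 30, 60, 90 or 120 min at 37℃; intracellular fluorescence read by flow cytometry at 488/530 nm. Three independent experiments.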

[6] = biological target: T2, Multidrug resistance-associated protein 1 (Homo sapiens, UniProt P33527); assay: Inhibition of ABCC1 (unknown origin) expressed in HEK293 cells assessed as potentiation of vincristine-induced cytotoxicity by measuring fold reduction in vincristine IC50 at 1 uM preincubated for 4 hrs followed by vincristine addition measured after 72 hrs by MTT assay; assay type: cell-based
T2 sequence (P33527 whole entry): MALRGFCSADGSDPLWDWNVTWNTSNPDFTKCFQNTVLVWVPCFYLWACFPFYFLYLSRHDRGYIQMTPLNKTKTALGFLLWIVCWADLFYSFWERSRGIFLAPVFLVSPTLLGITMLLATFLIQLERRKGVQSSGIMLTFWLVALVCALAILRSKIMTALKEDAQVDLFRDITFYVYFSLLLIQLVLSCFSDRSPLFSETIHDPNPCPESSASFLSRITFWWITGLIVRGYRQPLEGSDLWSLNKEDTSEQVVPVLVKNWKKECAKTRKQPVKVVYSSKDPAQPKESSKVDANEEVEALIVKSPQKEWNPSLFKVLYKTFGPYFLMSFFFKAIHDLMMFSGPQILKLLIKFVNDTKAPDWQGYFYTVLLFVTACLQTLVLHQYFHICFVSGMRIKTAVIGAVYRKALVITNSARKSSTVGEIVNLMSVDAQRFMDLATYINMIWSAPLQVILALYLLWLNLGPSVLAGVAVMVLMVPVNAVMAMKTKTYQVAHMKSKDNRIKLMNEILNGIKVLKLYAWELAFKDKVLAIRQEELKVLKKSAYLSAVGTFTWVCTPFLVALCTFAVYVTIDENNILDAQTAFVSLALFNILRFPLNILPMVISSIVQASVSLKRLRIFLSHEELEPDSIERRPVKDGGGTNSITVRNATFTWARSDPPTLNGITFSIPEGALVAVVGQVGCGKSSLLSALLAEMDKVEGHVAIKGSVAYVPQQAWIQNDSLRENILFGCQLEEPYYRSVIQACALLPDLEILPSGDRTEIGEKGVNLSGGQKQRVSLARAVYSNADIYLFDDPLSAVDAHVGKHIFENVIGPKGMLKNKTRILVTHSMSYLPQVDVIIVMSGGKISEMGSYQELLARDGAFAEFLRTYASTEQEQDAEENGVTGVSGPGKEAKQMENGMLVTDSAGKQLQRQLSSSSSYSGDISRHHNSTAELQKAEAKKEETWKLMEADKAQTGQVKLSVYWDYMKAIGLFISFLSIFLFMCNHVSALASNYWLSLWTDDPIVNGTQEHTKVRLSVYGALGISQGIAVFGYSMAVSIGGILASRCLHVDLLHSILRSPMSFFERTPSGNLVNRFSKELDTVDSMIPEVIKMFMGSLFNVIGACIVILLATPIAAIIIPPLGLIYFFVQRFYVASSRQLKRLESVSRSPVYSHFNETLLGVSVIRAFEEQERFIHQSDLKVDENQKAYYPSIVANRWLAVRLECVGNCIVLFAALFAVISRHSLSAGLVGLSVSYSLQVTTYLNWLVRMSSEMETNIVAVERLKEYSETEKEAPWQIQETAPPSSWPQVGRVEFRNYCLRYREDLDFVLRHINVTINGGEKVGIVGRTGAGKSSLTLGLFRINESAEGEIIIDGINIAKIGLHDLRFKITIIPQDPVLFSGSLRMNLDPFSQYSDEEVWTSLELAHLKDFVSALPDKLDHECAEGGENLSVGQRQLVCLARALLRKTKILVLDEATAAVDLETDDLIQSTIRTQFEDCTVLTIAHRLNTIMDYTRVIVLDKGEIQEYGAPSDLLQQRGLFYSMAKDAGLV
Summary of the method: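 KB-CV60 and HEK293/ABCC1 cells (transfected line kept in 2 mg/mL G418) given graded vincristine with or without modulator for 72 h; MK571 25 µM reference; viability by MTT read at 490 nm. IC50 from three independent repeats, mean ± SD; reversal fold = vincristine IC50 ratio without/with modulator.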

[7] = biological target: T1, ATP-dependent translocase ABCB1; assay: Inhibition of ABCB1 in human SW620/AD300 cells assessed as potentiation of paclitaxel-induced cytotoxicity by measuring fold reduction in paclitaxel IC50 at 2 uM after 72 hrs by MTT assay relative to paclitaxel alone; assay type: cell-based; summary of the method: as §1
[8] = biological target: T2, Multidrug resistance-associated protein 1; assay: Binding affinity at ABCC1 in human SW620/AD300 cells assessed as thermal stabilization preincubated for 30 mins followed by incubation 40 to 61 degC for 3 mins by CETSA; assay type: cell-based; conditions: 0.05 h
Summary of the method: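 SW620/AD300 cells lysed by three liquid-nitrogen freeze-thaw cycles; ultracentrifuged supernatant split into compound-treated and solvent-control portions, incubated 30 min at 37℃, aliquoted and heated 3 min at 40, 43, 46, 49, 52, 55, 58 or 61℃; remaining ABCB1 or ABCC1 detected by western blotting.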

[9] = Cytotoxicity against human SW620 cells assessed as survival at 2 uM after 72 hrs by MTT assay relative to control; assay type: cell-based, SW-620; conditions: read-out: Survival

COc1cc(-c2nc(SCC(=O)NC(=O)Nc3ccccn3)nc(Nc3cccc(Cl)c3)c2C#N)cc(OC)c1OC
inhibition (INH) [1]: Dose-dependent effect
fold change (FC) [2]: 3.85
fold change (FC) [3]: 4.56
Activity (SW-620): inactive
Activity (Mus musculus): Non-Toxic
fold change (FC) [4]: 72.17
inhibition (INH) [5]: Dose-dependent effect
fold change (FC) [6]: 1.14
fold change (FC) [7]: 837.2
Activity [8]: Not Active
viability at 72 h, 2 µM [9]: > 90%
